{"data": "Published values collected from several papers", "target": "Eukaryotic translation initiation factor 2-alpha kinase 1 (EIF2AK1, Homo sapiens, UniProt Q9BQI3)", "note": "Protocols differ between the studies behind these lines."}
{"Structure (SMILES)": "O=C(NCCCN1CCOCC1)c1ccc(Nc2nccc(-c3cc4ccccc4s3)n2)cc1", "test": "binding, competition with immobilised ligand", "conditions": "1 µM", "remaining binding [%]": 100}
{"Structure (SMILES)": "CNC(=O)[C@@H]1CC[C@@H](n2c(-c3ccc4cnccc4c3)nc3ccc(C(=O)NCc4cccc(C(N)=O)c4)cc32)C1", "test": "binding, competition with immobilised ligand", "conditions": "1 µM", "remaining binding [%]": 100}
{"Structure (SMILES)": "Cc1cnc(Nc2ccc(C(=O)N3CCC(N4CCCC4)CC3)cc2)nc1-c1cc2ccccc2s1", "test": "binding, competition with immobilised ligand", "conditions": "1 µM", "remaining binding [%]": 100}
{"Structure (SMILES)": "C=CC(=O)N1CCC(C(=O)NCC(=O)N2CCN(c3nc(-c4cnc(N)nc4C(F)F)nc(N4CCOCC4)n3)CC2)CC1", "test": "binding, competition with immobilised ligand", "conditions": "1 µM", "remaining binding [%]": 94}
{"Structure (SMILES)": "c1cncc(-c2cccc(Nc3nccc(NC4CCCCC4)n3)c2)c1", "test": "binding, competition with immobilised ligand", "conditions": "10 µM", "remaining binding [%]": 87}
{"Structure (SMILES)": "FC(F)(F)c1ccc2c(c1)nc(-c1cccnc1)n2C1CC1", "test": "cell-free assay, competition with immobilised ligand", "conditions": "1 µM", "remaining binding [%]": 100}
{"Structure (SMILES)": "C[C@@H](c1ccc(-n2cnc3c(N)ncnc32)cc1)N1CCc2nn(C)c(Cc3ccccc3)c2C1=O", "test": "binding, competition with immobilised ligand", "conditions": "0.1 µM", "remaining binding [%]": 66}
{"Structure (SMILES)": "Cc1nc(C2CCN(C(=O)c3ccc(OC(F)(F)F)cc3N)CC2)c2ncc(N3CCN(C)CC3)cc2n1", "test": "cell-free assay, competition with immobilised ligand", "conditions": "1 µM", "remaining binding [%]": 85}
{"Structure (SMILES)": "FC(F)(F)Oc1cccc(-c2cnc3ccc(-c4ccncc4)nn23)c1", "test": "cell-free assay, competition with immobilised ligand", "conditions": "5 µM", "remaining binding [%]": 88}
{"Structure (SMILES)": "Nc1cnc(N2CCc3cc(S(=O)(=O)Nc4c(F)cc(Cl)cc4F)cc(N4CCCC4=O)c32)nc1", "test": "cell-free assay, competition with immobilised ligand", "conditions": "1 µM", "remaining binding [%]": 94}
{"Structure (SMILES)": "CN(C)c1nccc(-c2cnn3ncccc23)n1", "test": "binding", "conditions": "1 µM", "remaining binding [%]": 100}
{"Structure (SMILES)": "O=C(NCc1ncc(C(F)(F)F)cc1Cl)c1ccc2c(c1)C1(CCS(=O)(=O)CC1)[C@H](C1CC1)N2S(=O)(=O)c1ccc(F)cc1", "test": "cell-free assay, competition with immobilised ligand", "conditions": "1 µM", "remaining binding [%]": 86}
{"Structure (SMILES)": "CC1CCCN1c1nccc(-c2cnn3ncccc23)n1 (stereo not shown)", "test": "binding", "conditions": "1 µM", "remaining binding [%]": 100}
{"Structure (SMILES)": "Nc1ncc2c(n1)-c1c([nH]c3ccc(C#CC4CC4)cc13)CCCC2", "test": "binding, competition with immobilised ligand", "conditions": "1 µM", "remaining binding [%]": 80}
{"Structure (SMILES)": "C[C@H]1CCN(c2nccc(-c3cnn4ncccc34)n2)C1", "test": "binding", "conditions": "1 µM", "remaining binding [%]": 73}
{"Structure (SMILES)": "O=C(Nc1c[nH]nc1C(=O)NC1CCNCC1)c1cc(F)cc(F)c1", "test": "binding, competition with immobilised ligand", "conditions": "1 µM", "remaining binding [%]": 91}
{"Structure (SMILES)": "CN(CCCC(F)(F)F)c1nccc(-c2cnn3ncccc23)n1", "test": "binding", "conditions": "1 µM", "remaining binding [%]": 100}
{"Structure (SMILES)": "CS(=O)(=O)N1CCCC(NC(=O)[C@H](CCC2CCCCC2)NC(=O)c2ccc(CNC(=O)c3cnc4ccccn34)cc2)C1 (stereo partly shown)", "test": "cell-free assay, competition with immobilised ligand", "conditions": "0.1 µM", "remaining binding [%]": 91}
{"Structure (SMILES)": "c1cnn2ncc(-c3ccnc(N4CCC45COC5)n3)c2c1", "test": "binding", "conditions": "1 µM", "remaining binding [%]": 49}
{"Structure (SMILES)": "CS(=O)(=O)c1cc(C2(NC(=O)c3cncc4c3cnn4-c3ccc(F)cc3)CC2)ccn1", "test": "cell-free assay, competition with immobilised ligand", "conditions": "1 µM", "remaining binding [%]": 73}
{"Structure (SMILES)": "COc1ccnn2ncc(-c3ccnc(N(C)C)n3)c12", "test": "binding", "conditions": "1 µM", "remaining binding [%]": 95}
{"Structure (SMILES)": "O=C(c1ccc(Nc2nccc(-c3cc4ccccc4s3)n2)cc1)N1CCC(N2CCCC2)CC1", "test": "binding, competition with immobilised ligand", "conditions": "1 µM", "remaining binding [%]": 100}
